# Source: PubChem BioAssay
# TRPC4 PAM: positive allosteric modulators of TRPC4, primary screen, cell-based, mouse TRPC4beta, HEK293 mu-opioid, Fluo-4 calcium. Short transient receptor potential channel 4 (Mus musculus), Q9QUQ5. B-score at 10 µM. actives 0.42% (n = 310,000). AID 2227, 2009. DAMGO EC20, Fluo-4 Ca2+ flux; stronger effect = higher value;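 active = B-score of calcium response area above 5 SD of library B-scores, with initial fluorescence ratio within 5 SD of library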;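 note: B-score of integrated fluorescence ratio over time as area under calcium response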
# Target sequence (Q9QUQ5 whole entry, looked up): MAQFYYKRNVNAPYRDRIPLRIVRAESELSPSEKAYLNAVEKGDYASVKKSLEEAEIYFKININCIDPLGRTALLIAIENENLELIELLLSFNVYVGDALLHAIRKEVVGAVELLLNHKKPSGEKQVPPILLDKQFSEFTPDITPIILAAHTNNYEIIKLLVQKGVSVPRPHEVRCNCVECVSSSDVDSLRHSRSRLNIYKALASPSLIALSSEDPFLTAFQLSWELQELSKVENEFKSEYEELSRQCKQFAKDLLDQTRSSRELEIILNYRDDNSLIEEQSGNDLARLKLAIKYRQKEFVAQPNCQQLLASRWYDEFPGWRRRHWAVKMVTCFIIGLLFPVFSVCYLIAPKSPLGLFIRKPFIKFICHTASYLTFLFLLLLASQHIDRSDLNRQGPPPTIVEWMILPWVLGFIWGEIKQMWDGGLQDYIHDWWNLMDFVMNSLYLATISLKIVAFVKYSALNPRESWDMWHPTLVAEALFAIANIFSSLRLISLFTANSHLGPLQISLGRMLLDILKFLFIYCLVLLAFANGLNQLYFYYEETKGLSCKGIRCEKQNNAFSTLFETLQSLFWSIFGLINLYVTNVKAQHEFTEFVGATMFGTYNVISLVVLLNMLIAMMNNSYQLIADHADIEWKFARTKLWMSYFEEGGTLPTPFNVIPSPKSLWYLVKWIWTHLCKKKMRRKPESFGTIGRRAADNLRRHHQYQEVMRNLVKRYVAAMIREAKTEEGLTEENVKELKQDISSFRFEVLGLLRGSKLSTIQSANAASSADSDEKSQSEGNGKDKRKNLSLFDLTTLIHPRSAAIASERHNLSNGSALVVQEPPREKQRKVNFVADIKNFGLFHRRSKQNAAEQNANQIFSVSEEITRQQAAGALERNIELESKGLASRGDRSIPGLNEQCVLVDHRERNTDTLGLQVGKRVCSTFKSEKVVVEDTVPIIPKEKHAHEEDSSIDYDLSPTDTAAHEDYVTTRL
# TRPC6 inh: mouse TRPC6 channel inhibitors, primary screen, cell-based, HEK293, membrane potential dye; Short transient receptor potential channel 6 (Mus musculus), Q61143; ACh-evoked depolarization; stronger effect = lower value; B-score at 10 µM; actives 1.1% (n = 310,000); AID 2553, 2010;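 active = B-score under library mean minus 3 SD, initial fluorescence not abnormally high, positive integrated signal ratio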;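 note: B-score derived from integrated fluorescence ratio over the kinetic read; more negative B-score means stronger inhibition of depolarization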
# TRPC4 block: inhibitors of mouse TRPC4 channel, primary screen, Fluo4 calcium, HEK293 TRPC4beta/mu-opioid cells; B-score at 10 µM; AID 2247, 2010; DAMGO-evoked Fluo4 calcium flux; stronger effect = lower value; Short transient receptor potential channel 4 (Mus musculus), Q9QUQ5; actives 0.39% (n = 300,000);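 active = B-score over 3 SD under the library average, no early fluorescence shift, positive overall ratio signal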
#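 Assay system: TRPC4beta/mu-opioid receptor HEK293 cell line; compound dosing: single concentration per test compound; detection: Fluo4 Ca2+ flux fluorescence; evaluation: per-well B score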
# TRPC6 act: mouse TRPC6 channel activators, primary screen, cell-based, HEK293, membrane potential dye; Short transient receptor potential channel 6 (Mus musculus), Q61143; HEK293-TRPC6 membrane potential dye fluorescence; stronger effect = higher value; B-score at 10 µM; actives 0.13% (n = 310,000); AID 2550, 2010;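 active = B-score of the integrated fluorescence ratio above library mean plus 3 SD, and starting fluorescence ratio within library mean plus 5 SD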;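 note: higher score means more depolarization so channel activation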
# TRPC4 agonist: activators of mouse TRPC4 channel, primary screen, Fluo4 calcium, HEK293 TRPC4beta/mu-opioid cells; Short transient receptor potential channel 4 (Mus musculus), Q9QUQ5; Fluo4 calcium fluorescence; stronger effect = higher value; B-score at 10 µM; actives 0.49% (n = 310,000);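 active = B-score above 5 SD of library B-scores, and initial fluorescence ratio not above library mean plus 5 SD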;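 note: positive B-score marks a calcium rise read as TRPC4 activation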
#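 Assay system: HEK293 cells stably co-expressing mouse TRPC4beta and mu-opioid receptor / Timing: Fluo4 dye loading 45 min at room temperature, 110 s recording / Signal: Fluo4 calcium-sensitive dye fluorescence, kinetic, 1 Hz baseline / Read-out: integrated baseline-normalised fluorescence ratio, converted to per-well B score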
# TRPC4 sel inh 2: mouse TRPC4 off-target activity of TRPC6 inhibitors, second screen; AID 2776; HEK293 TRPC4/MOR, membrane potential dye fluorescence; channel activated by saturating DAMGO dose; inhibition, % at 10 µM; shares compounds with TRPC6 inh; actives 42% (n = 920);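 active = compounds whose fluorescence signal differed from control wells by over 3 SD, either direction, in both duplicate plates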
# TRPC4 spec: mouse TRPC4 modulation by TRPC6 hits, confirmation, selectivity assay for TRPC6 inhibitor project, cell-based, HEK293 TRPC4/mu-opioid, membrane potential dye; activity change, negative = inhibition, % at 10 µM; shares compounds with TRPC6 inh; membrane potential fluorescence; actives 61% (n = 920);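 active = rise or fall in signal beyond 3 SD of buffer-only wells in both replicate plates, either sign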;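 note: integrated kinetic ratio of fluorescence range over baseline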
# HEK293 MPD ctr 2-1: nonspecific membrane potential effects, parental HEK293, confirmation, counter-screen for TRPC6 inhibitor project, cell-based, second counter screen. shares compounds with TRPC6 inh. parental HEK293 membrane potential dye fluorescence; maximal acetylcholine challenge after compound addition. signal change vs control, % at 10 µM. actives 31% (n = 920). AID 2779, 2010;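 active = membrane potential signal moving either way by over 3 SD of the maximum-effect control, in both duplicate plates, meaning non-specific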
# HEK293 MPD ctr-1: membrane potential modulation in parental HEK293, confirmation, counter-screen for TRPC6 inhibitor project, cell-based; shares compounds with TRPC6 inh; parental HEK293 membrane potential dye fluorescence; membrane potential signal change, % at 10 µM; actives 60% (n = 920);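 active = membrane potential signal shifting up or down by more than 3 SD of buffer-only wells, on both duplicate plates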
# HEK293 MPD ctr-2: parental HEK293 membrane potential modulation, confirmation, counter-screen for TRPC6 modulator project, cell-based | shares compounds with TRPC6 inh | membrane potential dye fluorescence | membrane potential signal change, % at 10 µM | actives 51% (n = 2,400);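 active = membrane potential signal moves up or down beyond 5 SD from buffer-only wells, on both duplicate plates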
# HEK293 MPD ctr 2-2: second check of TRPC6 modulator effects in parental HEK293 cells; shares compounds with TRPC6 inh; membrane potential dye fluorescence; after compound, maximal acetylcholine stimulation; inhibition, % at 10 µM; actives 14% (n = 2,400);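 active = membrane potential signal drops by more than 5 SD from the mean control signal, in both duplicate plates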;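 note: plate controls were acetylcholine ECmax control wells for no effect and buffer only wells for full effect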
# TRPC4/MOR mod: TRPC4 modulation by TRPC6 hit compounds, confirmation, selectivity assay for TRPC6 modulator project, cell-based, HEK293 TRPC4/mu-opioid, membrane potential dye, mouse. membrane potential fluorescence. actives 69% (n = 2,400). percent change from control (negative = decrease, positive = increase), % at 10 µM. shares compounds with TRPC6 inh;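 active = membrane potential signal moved up or down beyond 5 SD of buffer control wells, in both duplicate plates, actives on both sides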;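 note: plate controls were assay buffer wells for no effect and DAMGO maximal-effect wells for full effect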
# TRPC4 ctr inh 2: mouse TRPC4 off-target activity of TRPC6 modulators, second screen | shares compounds with TRPC6 inh | HEK293 TRPC4/mu-opioid, membrane potential dye fluorescence; stimulated with maximal-effect DAMGO | inhibition, % at 10 µM | actives 55% (n = 2,400) | AID 488928;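 active = drop in membrane potential signal beyond 5 SD of the control wells in both duplicate plates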;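 note: TRPC4 counter screen for TRPC6 hits run under conditions tuned for TRPC6 not TRPC4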
# TRPC6 inh conf: mouse TRPC6 channel inhibitors, confirmation, HEK293 cells, membrane potential dye, duplicate; shares compounds with TRPC6 inh; ACh-evoked depolarization; inhibition, % at 10 µM; actives 43% (n = 3,300);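 active = fluorescence ratio falls more than 5 SD below the full-stimulation control mean, in both duplicate runs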;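 note: integrated fluorescence ratio of peak minus minimum over baseline after agonist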
# TRPC6 act confirm: mouse TRPC6 channel activators, confirmation, HEK293 cells, membrane potential dye, duplicate; shares compounds with TRPC6 inh; actives 11% (n = 2,800); HEK293-TRPC6 membrane potential dye fluorescence, FDSS; activation, % at 10 µM;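 active = ratio signal rise beyond 5 SD above unstimulated control wells' mean, seen in both duplicate runs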;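 note: plate controls were buffer EC0 wells for no effect and acetylcholine ECmax response for full effect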
# An asterisk follows results filed as active; i = inactive; nt = no result shown; + = active, no number. Only some compounds are listed: those with a hit (about 2.3% of all), similar ones and a draw of the others.
SMILES,TRPC4 PAM,TRPC6 inh,TRPC4 block,TRPC6 act,TRPC4 agonist,HEK293 MPD ctr-2,HEK293 MPD ctr 2-2,TRPC4/MOR mod,TRPC4 ctr inh 2,TRPC6 inh conf,TRPC6 act confirm,others
COc1ccc2ccccc2c1CNC(C)CCc1ccccc1 (stereo unspecified),i,-7.81*,i,i,i,nt,nt,nt,nt,53.0%*,nt,TRPC4 sel inh 2=33.5%*;TRPC4 spec=89.8%*;HEK293 MPD ctr 2-1=i;HEK293 MPD ctr-1=56.5%*
Cc1cc(NCCN2CCOCC2)c2ccc3ccccc3c2n1,i,-6.5*,i,i,i,-93.5%*,65.0%*,-26.0%*,70.5%*,57.0%*,i,
Brc1ccc(N/N=C(/N=Nc2nn[nH]n2)c2ccccc2)cc1,i,-10.8*,-6*,i,i,-255.5%*,i,-44.0%*,91.0%*,65.0%*,i,
CN(C)N(Cc1ccccc1)C(=O)C(O)(c1ccccc1)c1ccccc1,i,i,i,i,i,nt,nt,nt,nt,nt,nt,
Cc1ccc(CNC(=O)c2cc3c(=O)n(C)c4ccccc4c3n2C)cc1,i,i,i,i,i,nt,nt,nt,nt,nt,nt,
Cc1cc(NCCO)c2cc(O)ccc2n1,i,-7.85*,i,i,i,-251.5%*,i,-47.0%*,38.0%*,53.5%*,i,
Nc1nc(NCCCN2CCOCC2)nc(Nc2cccc(Cl)c2)c1[N+](=O)[O-],i,-5.56*,i,i,i,i,i,-18.5%*,85.5%*,51.5%*,i,
CCCNC(=O)Cn1c(=O)/c(=C\c2ccc(-c3cccc([N+](=O)[O-])c3)o2)s/c1=C\C(=O)C(C)(C)C,i,i,i,i,i,nt,nt,nt,nt,nt,nt,
O=C(c1cccc(F)c1)N1CCN(c2cccc(Cl)c2)CC1,i,-16.1*,i,i,i,nt,nt,nt,nt,59.3%*,i,TRPC4 sel inh 2=i;TRPC4 spec=5.7%*;HEK293 MPD ctr 2-1=i;HEK293 MPD ctr-1=2.7%*
NS(=O)(=O)c1ccc(N/N=C/c2ccc(C(=O)O)cc2)c([N+](=O)[O-])c1,i,i,i,i,i,nt,nt,nt,nt,nt,nt,
OC(C#CCN1CCCC1)(c1ccccc1)c1ccccc1,i,-8.7*,i,i,i,nt,nt,nt,nt,65.9%*,nt,TRPC4 sel inh 2=i;TRPC4 spec=2.5%*;HEK293 MPD ctr 2-1=-13.5%*;HEK293 MPD ctr-1=5.6%*
CCSc1nc(-c2ccccc2)nc2c1CCCC2,i,i,i,i,i,nt,nt,nt,nt,nt,nt,
COC(CNC(=O)c1ccc2c(c1)ncn2-c1cccc(F)c1)OC,i,i,i,i,i,nt,nt,nt,nt,nt,nt,
COc1ccc(C(CCNCc2ccc(N(C)C)cc2)C(C)C)cc1 (stereo unspecified),i,-5.17*,i,i,i,237.0%*,i,44.5%*,56.0%*,46.5%*,nt,
CN1CCN(C(=O)C2CCN(c3ncc(C(F)(F)F)cc3Cl)CC2)CC1,i,-5.18*,i,i,i,i,i,i,i,i,i,
COc1ccc(NC(=O)Cn2cnc3sc(C)c(S(=O)(=O)N4CCN(C)CC4)c3c2=O)cc1OC,i,i,i,i,i,nt,nt,nt,nt,nt,nt,
O=C(NNC(=O)c1sccc1-n1cccc1)c1cccc(Cl)c1,i,i,i,i,i,nt,nt,nt,nt,nt,nt,
COc1ccc(Cc2c(O)nc(SCC(=O)N3CCCCCC3)[nH]c2=O)cc1,i,i,i,i,i,nt,nt,nt,nt,nt,nt,
COc1ccc2nc(C)cc(NCCN3CCOCC3)c2c1,i,-9.52*,i,i,i,-327.5%*,88.0%*,-64.5%*,54.0%*,65.0%*,i,
COc1cc(C(=O)Nc2cccc(-c3nncn3C)c2)cc(OC)c1OC,i,i,i,i,i,nt,nt,nt,nt,nt,nt,
O=c1c2ccccc2nc(SCc2ccc([N+](=O)[O-])cc2)n1CCCO,i,-5.46*,-6*,i,i,i,i,i,83.5%*,i,i,
CC1CCCCN1Cc1c(O)ccc2c(=O)c(-c3nc4ccccc4s3)c(N)oc12 (stereo unspecified),i,i,i,i,i,nt,nt,nt,nt,nt,nt,
COc1ccccc1NC(=O)C1CCCN(S(=O)(=O)c2c(C)noc2C)C1 (stereo unspecified),i,i,i,i,i,nt,nt,nt,nt,nt,nt,
Cc1cc(OCC(=O)NC2CCN(Cc3ccccc3)CC2)c2c(C)cc(=O)oc2c1,i,-6.14*,i,i,i,-82.0%*,i,-26.0%*,i,i,i,
